This passage reports inhibition and IC50 results from ChEMBL document CHEMBL4261567, “Phenylethynyl-substituted Heterocycles Inhibit Cyclin D1 and Induce the Expression of Cyclin-dependent Kinase Inhibitor p21Wif1/Cip1 in Colorectal Cancer Cells” (Medchemcomm, 2018).

Activity calls are given as the source filed them. No cut-off for these calls is given here.

Test [1] concerns LS174T. The test is described as follows: Antiproliferative activity against human LS174T cells assessed as inhibition of cell proliferation at 1 uM after 4 days by Vi-Cell cell viability analyzer based method relative to control. In kind it is functional. The conditions noted are these: 96 h. The method in brief: (§1)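 Cells (colon LS174T, HT-29, Caco2; lung epithelial BEAS-2B; fibroblast HEL 299) were kept in RPMI or DMEM with 5% or 10% FBS plus 1% penicillin/streptomycin. 3 × 10^4 cells per well were exposed to DMSO or compound. After 4 days, cell number and viability were counted on a Vi-Cell analyzer. Results are given as percent inhibition of proliferation at the stated concentration.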

For test [2], the system named is LS174T. The test is described as follows: Antiproliferative activity against human LS174T cells assessed as inhibition of cell proliferation at 10 uM after 4 days by Vi-Cell cell viability analyzer based method relative to control. In kind it is functional. The following applies: 96 h. The procedure, abridged:
as §1

Test [3] has as its system LS174T. Nature of the test: Antiproliferative activity against human LS174T cells assessed as inhibition of cell proliferation at 100 nM after 4 days by Vi-Cell cell viability analyzer based method relative to control. The conditions noted are these: 96 h. The test is classed as functional. The method in brief: as §1
The target of test [4] is G1/S-specific cyclin-D1 (Homo sapiens) (UniProt P24385). The test is described as follows: Inhibition of cyclin D1 in human LS174T cells assessed as reduction in protein level at 300 nM by Western blot analysis. In kind it is cell-based. The method in brief: (§2)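 LS174T cells were treated at 300 nM. Lysates were western blotted with antibodies to cyclin D1 and p21Wif1/Cip1, using β-tubulin as the loading control.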
Chain of G1/S-specific cyclin-D1 (Homo sapiens) (P24385 whole entry): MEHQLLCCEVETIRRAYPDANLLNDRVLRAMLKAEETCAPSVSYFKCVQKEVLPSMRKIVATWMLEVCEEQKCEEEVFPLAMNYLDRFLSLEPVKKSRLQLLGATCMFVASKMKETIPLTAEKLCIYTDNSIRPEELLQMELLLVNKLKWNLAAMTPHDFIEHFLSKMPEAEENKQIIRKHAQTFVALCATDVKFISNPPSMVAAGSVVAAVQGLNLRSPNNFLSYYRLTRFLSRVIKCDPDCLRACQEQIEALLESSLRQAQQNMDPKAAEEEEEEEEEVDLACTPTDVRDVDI
Background: A western blot detects proteins with antibodies after separation by electrophoresis.

The subject of test [5] is LS174T. The test is described as follows: Antiproliferative activity against human LS174T cells assessed as inhibition of cell proliferation after 4 days by Vi-Cell cell viability analyzer based method. In kind it is functional. The conditions noted are these: 96 h. The procedure, abridged: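 LS174T cells in RPMI or DMEM with 5% or 10% FBS plus 1% penicillin/streptomycin were seeded at 3 × 10^4 cells per well. They were treated with DMSO or a range of compound concentrations, and cell number and viability were counted on a Vi-Cell analyzer after 4 days. IC50 was fitted from the dose-response curve.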

For test [6], the target named is G1/S-specific cyclin-D1 (Homo sapiens) (UniProt P24385). The test is described as follows: Inhibition of cyclin D1 in human LS174T cells assessed as induction of p21 waf1/cip1 expression at 300 nM by Western blot analysis. In kind it is cell-based. The method in brief:
as §2

As a reminder, the inhibition is the percentage by which the read-out fell short of the control. `Fc1cccc(F)c1C#Cc1cccc2cnccc12`: in the test with LS174T [1], the inhibition at 1 µM amounted to 64.2%. For the same compound, the inhibition at 10 µM with LS174T [2] turned out to be 93.6%.

With `Fc1cccc(F)c1C#Cc1cnc2[nH]ccc2c1`, the inhibition at 1 µM in the test on LS174T [1] was 17.3%. The inhibition at 10 µM in the test with LS174T [2] stood at 77.9%.

On to `Fc1cccc(F)c1C#Cc1ccnc2cc(Cl)ccc12`, for which, in the test on LS174T [1], the inhibition at 1 µM was found to be 36%. Moreover, in the test on LS174T [2], the inhibition at 10 µM is 74.3%.

Consider `Fc1cccc(F)c1C#Cc1cnc2c(F)cccc2c1`, for which the inhibition at 1 µM in the test with LS174T [1] was 63.6%. For the same compound, the inhibition at 10 µM in the test on LS174T [2] was 89.1%. The inhibition at 0.1 µM in the test with LS174T [3] amounted to 8.8%.

As a reminder, the IC50 is the concentration needed to halve the response being measured. Regarding `CN(C)c1ccc(C#Cc2c(F)cccc2F)cc1`, the inhibition result in test [4] and in test [6] was “Active” throughout. Moreover, the half-inhibitory concentration (IC50) with LS174T [5] was determined as 25.1 nM.

Turning to `CN(C)c1ccc(C#Cc2c(F)cccc2F)cn1`, in the test on LS174T [1], the inhibition at 1 µM came out at 77.9%. Also, in the test with LS174T [2], the inhibition at 10 µM is 83.6%. Moreover, the inhibition at 0.1 µM in the test with LS174T [3] stood at 0%.

Turning to `O=C1CCCCN1c1ccc(C#Cc2c(F)cccc2F)cc1`, the inhibition at 1 µM in the test with LS174T [1] was determined as 6.4%. Besides, the inhibition at 10 µM in the test with LS174T [2] turned out to be 68.1%.

`CN(C)c1ccc2cc(C#Cc3c(F)cccc3F)ccc2n1`: in the test on LS174T [1], the inhibition at 1 µM amounted to 2%. In the test on LS174T [2], the inhibition at 10 µM was found to be 38.7%.

Turning to `Fc1cccc(F)c1C#Cc1ccc2[nH]ccc2c1`, in the test on LS174T [1], the inhibition at 1 µM was 52.9%. In addition, the inhibition at 10 µM in the test with LS174T [2] came to 91.5%.

Consider `CN1CCN(c2ncc(C#Cc3c(F)cccc3F)c3ccccc23)CC1`, for which the inhibition at 1 µM with LS174T [1] was 23.2%. Besides, in the test on LS174T [2], the inhibition at 10 µM worked out at 100%.

For the compound `Fc1cccc(F)c1C#Cc1ccc2[nH]ncc2c1`, the inhibition at 1 µM in the test with LS174T [1] is 17.6%. Besides, in the test with LS174T [2], the inhibition at 10 µM was 82.9%.

Regarding `CN1CCN(c2ccc(C#Cc3c(F)cccc3F)cc2)CC1`, the inhibition at 1 µM in the test with LS174T [1] was found to be 19.9%. For the same compound, the inhibition at 10 µM with LS174T [2] is 99.6%.

With `Fc1cccc(F)c1C#Cc1ccc(-n2cccc2)nc1`, the inhibition at 1 µM with LS174T [1] stood at 80.5%. The inhibition at 10 µM with LS174T [2] stood at 95.3%. For the same compound, the inhibition at 0.1 µM in the test on LS174T [3] worked out at 0%.

As to `Fc1cccc(F)c1C#Cc1cccc2cccnc12`, the inhibition at 1 µM in the test with LS174T [1] stood at 47.6%. In the test on LS174T [2], the inhibition at 10 µM came to 92.7%.

On to `Cn1ncc2ccc(C#Cc3c(F)cccc3F)cc21`, for which the inhibition at 1 µM with LS174T [1] stood at 85.9%. In addition, in the test with LS174T [2], the inhibition at 10 µM worked out at 98.1%. Moreover, the inhibition at 0.1 µM in the test on LS174T [3] was determined as 0%.

Take `CN(C)c1ccc(C#Cc2c(F)cccc2F)nc1`: the inhibition at 1 µM in the test with LS174T [1] was found to be 68.9%. In addition, the inhibition at 10 µM in the test with LS174T [2] came to 85.2%. Besides, the inhibition at 0.1 µM in the test with LS174T [3] came out at 15.1%.

For the compound `Fc1cccc(F)c1C#Cc1ccc2c(Cl)ccnc2c1`, the inhibition at 1 µM with LS174T [1] stood at 23.1%. Further, in the test with LS174T [2], the inhibition at 10 µM was 70.8%.

Regarding `Fc1cccc(F)c1C#Cc1ccc2cncnc2c1`, in the test on LS174T [1], the inhibition at 1 µM was 33.8%. In addition, in the test on LS174T [2], the inhibition at 10 µM was determined as 96.3%.

For the compound `Fc1cccc(F)c1C#Cc1ccc2nc(Cl)ccc2c1`, in the test with LS174T [1], the inhibition at 1 µM turned out to be 21.2%. Also, the inhibition at 10 µM with LS174T [2] was 63.3%.

In the case of `Fc1cccc(F)c1C#Cc1ccc2ccccc2n1`, in the test with LS174T [1], the inhibition at 1 µM turned out to be 67.3%. Moreover, in the test on LS174T [2], the inhibition at 10 µM was determined as 93.8%. The inhibition at 0.1 µM in the test on LS174T [3] worked out at 6.1%.

With `Fc1cccc(F)c1C#Cc1cnc(Cl)c2ccccc12`, in the test with LS174T [1], the inhibition at 1 µM stood at 48.1%. Also, the inhibition at 10 µM in the test on LS174T [2] worked out at 94%. Also, in the test with LS174T [3], the inhibition at 0.1 µM amounted to 0.8%.

On to `Fc1cccc(F)c1C#Cc1cc2ccccc2nc1Cl`, for which the inhibition at 1 µM in the test on LS174T [1] worked out at 28.4%. In addition, the inhibition at 10 µM in the test with LS174T [2] is 85.1%.

For the compound `Fc1cccc(F)c1C#Cc1ccc(-n2cccc2)cc1`, the inhibition at 1 µM in the test with LS174T [1] came out at 77.5%. The inhibition at 10 µM with LS174T [2] came to 96.7%. For the same compound, the inhibition at 0.1 µM in the test on LS174T [3] was 11%.

As to `CN(C)c1cnc(C#Cc2c(F)cccc2F)cn1`, the inhibition at 1 µM in the test on LS174T [1] was 22.9%. In addition, in the test on LS174T [2], the inhibition at 10 µM was 91.6%.
